# Test results: ChEMBL document CHEMBL5724801, “EUbOPEN Chemogenomics Library - Multiplex” (2024)
# “And” between values parts separate entries of the source, which are not always exact repeats. Identical values can stand only once.
# Tests used:
# [1] = test system: U2OS; experiment: Multiplex assay against U2OS; format: toxicity, cell-based; settings: human
# How it was run: (§1)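 Live cells were stained at seeding with Hoechst33342, BioTracker Green Microtubule Cytoskeleton Dye, MitoTracker Red and Annexin V Alexa Fluor 680, then imaged on a CQ1 microscope at 37°C and 5% CO2 after compound addition. CellPathfinder machine-learning gating split cells into Hoechst high-intensity objects or normal cells. Normal cells were split into healthy, pyknosed or fragmented nuclei, and pyknosed cells into mitotic or apoptotic. Tubulin, mitochondrial-mass and membrane-permeability phenotypes are per cents of healthy-nucleus cells.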
# [2] = test system: HEK-293T; experiment: Multiplex assay against HEK293T; format: toxicity, cell-based; settings: human; how it was run: as §1
# [3] = 24 h, 1 µM, compound concentration 1 uM
# [4] = 24 h, 10 µM, compound concentration 10 uM
# [5] = 48 h, 1 µM, compound concentration 1 uM
# [6] = 48 h, 10 µM, compound concentration 10 uM
# [7] = 12 h, 1 µM, compound concentration 1 uM
# [8] = 12 h, 10 µM, compound concentration 10 uM
structure (smiles),measurement,setting,value
O=C1CSC(=O)N1C(CCc1ccncc1)COc1ccc(-c2cccc([N+](=O)[O-])c2)cc1 (stereo not drawn),Population Mitochondria Different-Phenotype (%),[1]; [3],0.41% and 10%
same,Population Mitotic Cells (%),[1]; [3],59.62% and 60%
same,Population Normal (%),[1]; [3],99.82% and 100%
same,Population Pyknosed Nuclei (%),[1]; [3],9.63% and 17.68%
same,Population Tubulin-Different-Phenotype (%),[1]; [3],1.45% and 0.62%
same,Total Cell Count,[1]; [3],541 and 198
same,Population Apoptotic (%),[1]; [4],50% and 31.58%
same,Population Fragmented Nuclei (%),[1]; [4],2.96% and 3.38%
same,Population Healthy Nuclei (%),[1]; [4],68.34% and 70.95%
same,Population Hoechst High Intensity Objects (%),[1]; [4],0.23% and 0%
same,Population Membrane Permeable-Phenotype (%),[1]; [4],43% and 73.33%
same,Population Mitotic Cells (%),[1]; [4],50% and 68.42%
same,Population Normal (%),[1]; [4],99.77% and 100%
same,Population Pyknosed Nuclei (%),[1]; [4],28.7% and 25.68%
same,Population Tubulin-Different-Phenotype (%),[1]; [4],96.67% and 89.52%
same,Total Cell Count,[1]; [4],440 and 148
same,Population Apoptotic (%),[1]; [5],43.9% and 44.68%
same,Population Fragmented Nuclei (%),[1]; [5],2.54% and 3.2%
same,Population Healthy Nuclei (%),[1]; [5],89.11% and 83.14%
same,Population Hoechst High Intensity Objects (%),[1]; [5],0%
same,Population Membrane Permeable-Phenotype (%),[1]; [5],1.6% and 1.75%
same,Population Mitochondria Different-Phenotype (%),[1]; [5],0.34% and 6.64%
same,Population Mitotic Cells (%),[1]; [5],56.1% and 55.32%
same,Population Normal (%),[1]; [5],100%
same,Population Pyknosed Nuclei (%),[1]; [5],8.34% and 13.66%
same,Population Tubulin-Different-Phenotype (%),[1]; [5],1.94% and 1.75%
same,Total Cell Count,[1]; [5],983 and 344
same,Population Apoptotic (%),[1]; [6],60.54% and 58.93%
same,Population Fragmented Nuclei (%),[1]; [6],4.41% and 4.12%
same,Population Healthy Nuclei (%),[1]; [6],68.57% and 62.94%
same,Population Hoechst High Intensity Objects (%),[1]; [6],0.18% and 0%
same,Population Membrane Permeable-Phenotype (%),[1]; [6],31.1% and 67.29%
same,Population Mitotic Cells (%),[1]; [6],39.46% and 41.07%
same,Population Normal (%),[1]; [6],99.82% and 100%
same,Population Pyknosed Nuclei (%),[1]; [6],27.02% and 32.94%
same,Population Tubulin-Different-Phenotype (%),[1]; [6],82.84% and 74.77%
same,Population Apoptotic (%),[2]; [7],18.32% and 7.02%
same,Population Fragmented Nuclei (%),[2]; [7],3.08% and 7.35%
same,Population Hoechst High Intensity Objects (%),[2]; [7],0.76% and 0%
same,Population Membrane Permeable-Phenotype (%),[2]; [7],2.48% and 0%
same,Population Mitochondria Different-Phenotype (%),[2]; [7],25.62% and 16.67%
same,Population Mitotic Cells (%),[2]; [7],81.68% and 92.98%
same,Population Normal (%),[2]; [7],99.24% and 100%
same,Population Pyknosed Nuclei (%),[2]; [7],50.38% and 83.82%
same,Total Cell Count,[2]; [7],262 and 136
same,Population Apoptotic (%),[2]; [8],45.8% and 41.28%
same,Population Fragmented Nuclei (%),[2]; [8],3.51% and 3.1%
same,Population Healthy Nuclei (%),[2]; [8],19.88% and 12.4%
same,Population Hoechst High Intensity Objects (%),[2]; [8],0.58% and 0%
same,Population Membrane Permeable-Phenotype (%),[2]; [8],0%
same,Population Mitochondria Different-Phenotype (%),[2]; [8],32.35% and 18.75%
same,Population Mitotic Cells (%),[2]; [8],54.2% and 58.72%
same,Population Normal (%),[2]; [8],99.42% and 100%
same,Population Pyknosed Nuclei (%),[2]; [8],76.61% and 84.5%
same,Population Tubulin-Different-Phenotype (%),[2]; [8],70.59% and 62.5%
same,Total Cell Count,[2]; [8],172 and 129
same,Population Apoptotic (%),[2]; [3],27.34% and 23.23%
same,Population Fragmented Nuclei (%),[2]; [3],4.44% and 4.69%
same,Population Hoechst High Intensity Objects (%),[2]; [3],0.52% and 0%
same,Population Membrane Permeable-Phenotype (%),[2]; [3],0.42% and 0%
same,Population Mitochondria Different-Phenotype (%),[2]; [3],35.71% and 17.39%
same,Population Mitotic Cells (%),[2]; [3],72.66% and 76.77%
same,Population Normal (%),[2]; [3],99.48% and 100%
same,Population Pyknosed Nuclei (%),[2]; [3],33.42% and 77.34%
same,Population Apoptotic (%),[2]; [4],78.62% and 78.15%
same,Population Fragmented Nuclei (%),[2]; [4],2.66% and 5.11%
same,Population Healthy Nuclei (%),[2]; [4],20.21% and 8.03%
same,Population Hoechst High Intensity Objects (%),[2]; [4],1.05% and 0.72%
same,Population Membrane Permeable-Phenotype (%),[2]; [4],0%
same,Population Mitochondria Different-Phenotype (%),[2]; [4],81.58% and 63.64%
same,Population Mitotic Cells (%),[2]; [4],21.38% and 21.85%
same,Population Normal (%),[2]; [4],98.95% and 99.28%
same,Population Pyknosed Nuclei (%),[2]; [4],77.13% and 86.86%
same,Population Tubulin-Different-Phenotype (%),[2]; [4],100% and 45.45%
same,Total Cell Count,[2]; [4],190 and 138
same,Population Apoptotic (%),[2]; [5],14.91% and 17.91%
same,Population Fragmented Nuclei (%),[2]; [5],2.27% and 5.07%
same,Population Healthy Nuclei (%),[2]; [5],82.51% and 46.38%
same,Population Hoechst High Intensity Objects (%),[2]; [5],0%
same,Population Membrane Permeable-Phenotype (%),[2]; [5],2.59% and 1.56%
same,Population Mitochondria Different-Phenotype (%),[2]; [5],37.38% and 28.12%
same,Population Mitotic Cells (%),[2]; [5],85.09% and 82.09%
same,Population Normal (%),[2]; [5],100%
same,Population Apoptotic (%),[2]; [6],71.68% and 69.07%
same,Population Fragmented Nuclei (%),[2]; [6],2.88% and 7.56%
same,Population Hoechst High Intensity Objects (%),[2]; [6],1.89% and 0%
same,Population Membrane Permeable-Phenotype (%),[2]; [6],3.37% and 0%
same,Population Mitochondria Different-Phenotype (%),[2]; [6],95.51% and 84.62%
same,Population Mitotic Cells (%),[2]; [6],28.32% and 30.93%
same,Population Normal (%),[2]; [6],98.11% and 100%
same,Population Pyknosed Nuclei (%),[2]; [6],54.33% and 81.51%
same,Population Tubulin-Different-Phenotype (%),[2]; [6],84.27% and 69.23%
same,Total Cell Count,[2]; [6],212 and 119
